Laboratory results taken from ChEMBL document CHEMBL1131013, “Synthesis and evaluation of analogues of the partial agonist 6-(propyloxy)-4-(methoxymethyl)-beta-carboline-3-carboxylic acid ethyl ester (6-PBC) and the full agonist 6-(benzyloxy)-4-(methoxymethyl)-beta-carboline-3-carboxylic acid ethyl ester (Zk 93423) at wild type and recombinant GABAA receptors” (J Med Chem, 1998).

Experiments:
[1] = target: T1, GABA-A receptor; alpha-1/beta-3/gamma-2 (Homo sapiens, UniProt P14867+P18507+P28472); experiment: Binding affinity measured using LtK- cell membranes expressing GABA alpha-1-beta-3-gamma-2 receptor
T1 sequence (P14867 whole entry): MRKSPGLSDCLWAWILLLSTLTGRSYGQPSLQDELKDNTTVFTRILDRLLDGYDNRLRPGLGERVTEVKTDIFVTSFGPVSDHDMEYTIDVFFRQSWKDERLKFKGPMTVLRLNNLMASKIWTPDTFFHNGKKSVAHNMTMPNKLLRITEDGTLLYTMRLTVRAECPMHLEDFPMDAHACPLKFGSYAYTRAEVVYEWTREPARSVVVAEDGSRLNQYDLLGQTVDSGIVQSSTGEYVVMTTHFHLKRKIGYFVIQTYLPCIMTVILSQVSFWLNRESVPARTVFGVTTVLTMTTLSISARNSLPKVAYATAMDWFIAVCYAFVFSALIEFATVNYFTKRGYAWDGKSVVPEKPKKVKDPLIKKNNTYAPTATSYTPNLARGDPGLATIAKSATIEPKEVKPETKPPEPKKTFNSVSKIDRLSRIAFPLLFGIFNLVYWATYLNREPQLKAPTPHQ
T1 sequence (P18507 whole entry): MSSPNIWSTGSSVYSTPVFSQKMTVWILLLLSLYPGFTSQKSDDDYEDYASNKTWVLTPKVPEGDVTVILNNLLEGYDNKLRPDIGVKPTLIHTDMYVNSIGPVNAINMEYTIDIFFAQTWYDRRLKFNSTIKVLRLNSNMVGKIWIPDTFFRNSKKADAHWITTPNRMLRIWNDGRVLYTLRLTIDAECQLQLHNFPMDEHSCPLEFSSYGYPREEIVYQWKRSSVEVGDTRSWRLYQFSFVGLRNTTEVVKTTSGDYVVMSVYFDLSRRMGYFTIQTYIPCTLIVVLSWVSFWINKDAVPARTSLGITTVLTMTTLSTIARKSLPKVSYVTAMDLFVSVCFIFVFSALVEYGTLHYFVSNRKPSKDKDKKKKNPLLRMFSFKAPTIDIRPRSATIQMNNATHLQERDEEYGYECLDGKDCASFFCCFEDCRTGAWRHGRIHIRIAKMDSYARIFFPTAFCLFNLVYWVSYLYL
T1 sequence (P28472 whole entry): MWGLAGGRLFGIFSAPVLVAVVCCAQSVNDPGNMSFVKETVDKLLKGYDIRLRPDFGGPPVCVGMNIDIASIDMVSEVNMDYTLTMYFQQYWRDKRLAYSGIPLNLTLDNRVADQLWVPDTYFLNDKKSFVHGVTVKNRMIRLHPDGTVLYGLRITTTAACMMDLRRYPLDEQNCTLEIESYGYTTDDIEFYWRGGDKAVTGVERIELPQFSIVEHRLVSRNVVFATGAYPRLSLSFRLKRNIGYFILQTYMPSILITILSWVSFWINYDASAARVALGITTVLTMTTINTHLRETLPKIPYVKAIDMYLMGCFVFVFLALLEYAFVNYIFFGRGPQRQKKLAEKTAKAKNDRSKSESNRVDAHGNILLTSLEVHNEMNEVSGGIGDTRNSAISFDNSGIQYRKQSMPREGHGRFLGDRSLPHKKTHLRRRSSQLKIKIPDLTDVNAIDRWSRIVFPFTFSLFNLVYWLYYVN

[2] = target: T2, GABA-A receptor; alpha-3/beta-3/gamma-2 (Homo sapiens, UniProt P18507+P28472+P34903); experiment: Binding affinity measured using LtK- cell membranes expressing GABA alpha-3-beta-3-gamma-2 receptor
T2 sequence (P18507 whole entry): T1 sequence (P18507 whole entry)
T2 sequence (P28472 whole entry): T1 sequence (P28472 whole entry)
T2 sequence (P34903 whole entry): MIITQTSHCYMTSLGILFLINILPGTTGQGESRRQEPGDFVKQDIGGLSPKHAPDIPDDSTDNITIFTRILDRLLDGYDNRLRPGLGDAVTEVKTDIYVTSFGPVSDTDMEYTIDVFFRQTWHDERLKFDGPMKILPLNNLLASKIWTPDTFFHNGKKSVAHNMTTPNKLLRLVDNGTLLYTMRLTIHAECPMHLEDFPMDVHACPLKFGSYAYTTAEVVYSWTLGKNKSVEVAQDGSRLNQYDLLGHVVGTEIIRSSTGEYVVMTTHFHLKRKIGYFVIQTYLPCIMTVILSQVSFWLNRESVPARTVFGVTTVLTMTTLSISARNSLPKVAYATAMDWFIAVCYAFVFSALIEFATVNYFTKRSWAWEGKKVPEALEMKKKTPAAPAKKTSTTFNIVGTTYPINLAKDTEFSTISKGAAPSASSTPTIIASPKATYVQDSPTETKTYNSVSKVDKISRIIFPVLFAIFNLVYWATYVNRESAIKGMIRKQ

[3] = target: GABA-A receptor; alpha-6/beta-3/gamma-2 (Homo sapiens, UniProt P18507+P28472+Q16445); experiment: Binding affinity measured using LtK- cell membranes expressing Gamma-aminobutyric acid A receptor alpha-6-beta-3-gamma-2
GABA-A receptor; alpha-6/beta-3/gamma-2, sequence (Q16445 whole entry, one chain of several): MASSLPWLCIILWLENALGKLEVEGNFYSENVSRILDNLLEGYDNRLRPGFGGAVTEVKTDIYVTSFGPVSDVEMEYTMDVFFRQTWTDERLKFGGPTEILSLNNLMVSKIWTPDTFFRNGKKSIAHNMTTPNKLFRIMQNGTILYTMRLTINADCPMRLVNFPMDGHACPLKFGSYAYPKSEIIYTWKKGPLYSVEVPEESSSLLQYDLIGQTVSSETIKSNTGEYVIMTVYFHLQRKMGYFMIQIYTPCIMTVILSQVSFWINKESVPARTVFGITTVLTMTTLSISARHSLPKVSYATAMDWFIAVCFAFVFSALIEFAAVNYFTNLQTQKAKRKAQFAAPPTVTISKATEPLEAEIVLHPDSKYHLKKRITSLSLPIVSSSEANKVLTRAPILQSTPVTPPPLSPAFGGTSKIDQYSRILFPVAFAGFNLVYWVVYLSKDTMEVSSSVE
Method in brief: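 Ltk- cells expressing human α6β3γ2, scraped into PBS and resuspended in 10 mM KH2PO4/100 mM KCl pH 7.4. 1 h at 4 °C to equilibrium, filtration, scintillation counting.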

[4] = target: T3, GABA-A receptor; alpha-2/beta-3/gamma-2 (Homo sapiens, UniProt P18507+P28472+P47869); experiment: Binding affinity measured using LtK- cell membranes expressing GABA alpha-2-beta-3-gamma-2 receptor
T3 sequence (P18507 whole entry): T1 sequence (P18507 whole entry)
T3 sequence (P28472 whole entry): T1 sequence (P28472 whole entry)
T3 sequence (P47869 whole entry): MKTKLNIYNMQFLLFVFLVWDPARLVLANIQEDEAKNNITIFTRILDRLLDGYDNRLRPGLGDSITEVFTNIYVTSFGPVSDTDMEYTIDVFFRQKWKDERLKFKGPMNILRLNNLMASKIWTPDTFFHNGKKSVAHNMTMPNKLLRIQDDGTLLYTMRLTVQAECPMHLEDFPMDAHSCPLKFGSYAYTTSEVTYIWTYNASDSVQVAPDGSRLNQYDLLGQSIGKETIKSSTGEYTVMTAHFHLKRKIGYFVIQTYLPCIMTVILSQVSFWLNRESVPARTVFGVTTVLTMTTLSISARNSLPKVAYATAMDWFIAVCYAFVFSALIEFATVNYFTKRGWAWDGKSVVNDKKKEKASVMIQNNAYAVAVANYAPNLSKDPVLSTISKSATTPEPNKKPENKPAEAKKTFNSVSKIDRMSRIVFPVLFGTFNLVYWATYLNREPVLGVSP

[5] = target: T4, GABA-A receptor; alpha-5/beta-3/gamma-2 (Homo sapiens, UniProt P18507+P28472+P31644); experiment: Binding affinity measured using LtK- cell membranes expressing Gamma-aminobutyric acid A receptor alpha-5-beta-3-gamma-2
T4 sequence (P18507 whole entry): T1 sequence (P18507 whole entry)
T4 sequence (P28472 whole entry): T1 sequence (P28472 whole entry)
T4 sequence (P31644 whole entry): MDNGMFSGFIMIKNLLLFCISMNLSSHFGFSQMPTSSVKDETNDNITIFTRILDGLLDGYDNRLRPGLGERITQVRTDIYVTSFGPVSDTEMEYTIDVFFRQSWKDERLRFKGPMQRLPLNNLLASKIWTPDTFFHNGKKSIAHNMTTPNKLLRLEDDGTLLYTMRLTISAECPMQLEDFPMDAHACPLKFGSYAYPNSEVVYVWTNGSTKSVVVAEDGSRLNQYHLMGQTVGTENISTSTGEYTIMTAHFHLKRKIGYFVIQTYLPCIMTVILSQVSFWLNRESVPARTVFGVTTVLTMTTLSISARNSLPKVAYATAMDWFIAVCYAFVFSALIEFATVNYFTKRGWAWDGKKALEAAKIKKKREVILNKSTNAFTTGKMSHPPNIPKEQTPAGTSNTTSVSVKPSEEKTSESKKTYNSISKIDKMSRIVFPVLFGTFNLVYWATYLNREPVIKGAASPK

[6] = target: GABA-A receptor; anion channel; experiment: Displacement of [3H]flunitrazepam from GABA-A Benzodiazepine receptor of rat brain cortical membranes; type: cell membranes, Membrane
Method in brief: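 Rat cerebral cortex homogenized in 50 mM Tris-citrate, pH 7.4, and washed by centrifugation (20000g). […] Nonspecific binding with 10 μM Ro15-1788. Ended by vacuum filtration. IC50 estimated from at least six inhibitor concentrations; mean ± SEM of at least three determinations.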

CCc1c(C(=O)OC)ncc2[nH]c3cc(OC)c(OC)cc3c12
Ki [1]: 5.7 nM
Ki [2]: 4 nM
Ki [3]: 134 nM
Ki [4]: 8.3 nM
Ki [5]: 1 nM

CC(C)COc1cc2c(cn1)[nH]c1ccccc12
Ki [1]: 24.9 nM
Ki [2]: 139 nM
Ki [3]: > 10000 nM
Ki [4]: 124 nM
Ki [5]: 1000 nM

CCOC(=O)c1ncc2[nH]c3ccc(OCc4ccccc4)cc3c2c1COC
Ki [1]: 4.1 nM
Ki [2]: 6 nM
Ki [3]: > 1000 nM
Ki [4]: 4.2 nM
Ki [5]: 4.5 nM

CCOC(=O)c1[nH]cc2nc3ccc(OCc4ccccc4)cc3c-2c1CC
Ki [1]: 20.8 nM
Ki [2]: 58.7 nM
Ki [3]: > 10000 nM
Ki [4]: 78.3 nM
Ki [5]: 67.3 nM

CC(C)(C)OC(=O)c1cc2c3ccccc3nc-2c[nH]1
Ki [1]: 0.72 nM
Ki [2]: 18.9 nM
Ki [3]: > 5000 nM
Ki [4]: 15 nM
Ki [5]: 111 nM

CCc1c(OC)[nH]cc2nc3cc(OC)c(OC)cc3c1-2
Ki [1]: > 300 nM
Ki [2]: > 300 nM
Ki [3]: > 300 nM
Ki [4]: > 300 nM
Ki [5]: > 300 nM

CCOC(=O)c1ncc2c(c1CC)c1ccccc1n2C
Ki [1]: > 1000 nM
Ki [2]: > 1000 nM
Ki [3]: > 10000 nM
Ki [4]: > 1000 nM
Ki [5]: > 1000 nM

CCCOc1ccc2c(c1)c1c(COC)c(C(=O)OCC)ncc1n2C
IC50 [6]: 290 nM

CCOC(=O)c1cc2c(cn1)[nH]c1ccccc12
Ki [1]: 1.2 nM

CC(C)Oc1cc2c(cn1)[nH]c1ccccc12
Ki [1]: 283 nM
Ki [2]: > 3000 nM
Ki [3]: > 10000 nM
Ki [4]: > 3000 nM
Ki [5]: > 10000 nM

CCCCOc1cc2c(cn1)[nH]c1ccccc12
Ki [1]: 36.9 nM
Ki [2]: 245 nM
Ki [3]: > 1000 nM
Ki [4]: 194 nM
Ki [5]: 1000 nM

CCCOc1cc2c(cn1)[nH]c1ccccc12
Ki [1]: 5.3 nM
Ki [2]: 68.8 nM
Ki [3]: > 1000 nM
Ki [4]: 52.3 nM
Ki [5]: 591 nM

CCOC(=O)c1ncc2[nH]c3ccccc3c2c1COC
Ki [1]: 0.6 nM
Ki [2]: 4.8 nM
Ki [3]: 1150 nM
Ki [4]: 2.8 nM
Ki [5]: 10.4 nM

CCCOc1ccc2[nH]c3cnc(N=C=S)c(COC)c3c2c1
IC50 [6]: 24.7 nM

CCOc1[nH]cc2nc3cc(OC)c(OC)cc3c-2c1CC
Ki [1]: > 300 nM
Ki [2]: > 300 nM
Ki [3]: > 300 nM
Ki [4]: > 300 nM
Ki [5]: > 300 nM

CCCCCCCCOc1ccc2c(c1)c1c(CC)c(C(=O)OCC)ncc1n2C
IC50 [6]: > 1000 nM

CCOC(=O)c1[nH]cc2nc3cc(OC)c(OC)cc3c-2c1CC
Ki [1]: 6.2 nM
Ki [2]: 4 nM
Ki [3]: 74.9 nM
Ki [4]: 18.7 nM
Ki [5]: 3.3 nM

CCC(C)Oc1cc2c3ccccc3nc-2c[nH]1 (configuration not stated)
Ki [1]: 245 nM
Ki [2]: 869 nM
Ki [3]: > 10000 nM
Ki [4]: 818 nM
Ki [5]: > 10000 nM

c1ccc(COc2cc3c4ccccc4nc-3c[nH]2)cc1
Ki [1]: 830 nM
Ki [2]: > 3000 nM
Ki [3]: > 10000 nM
Ki [4]: > 3000 nM
Ki [5]: > 10000 nM

CCOC(=O)c1ncc2c(c1CC)c1cc(OCc3cccc4ccccc34)ccc1n2C
IC50 [6]: > 1000 nM

CC(C)CCOc1cc2c3ccccc3nc-2c[nH]1
Ki [1]: 350 nM
Ki [2]: > 3000 nM
Ki [3]: > 10000 nM
Ki [4]: > 3000 nM
Ki [5]: > 3000 nM

COCc1c(C(=O)OC(C)C)ncc2[nH]c3ccc(OCc4ccccc4)cc3c12 [ABECARNIL]
Ki [1]: 12.4 nM
Ki [2]: 7.5 nM
Ki [3]: > 10000 nM
Ki [4]: 15.3 nM
Ki [5]: 6 nM

Cc1nnc2ccc(-c3cccc(C(F)(F)F)c3)nn12 [CI-218872]
Ki [1]: 57 nM
Ki [2]: 1160 nM
Ki [3]: > 10000 nM
Ki [4]: 1960 nM
Ki [5]: 561 nM

Cc1ccc(-c2nc3ccc(C)cn3c2CC(=O)N(C)C)cc1 [ZOLPIDEM]
Ki [3]: > 10000 nM
Ki [5]: > 10000 nM
